Consider eleven compounds from ChEMBL document CHEMBL5506013, “Mitochondria-Selective Dicationic Small-Molecule Ligand Targeting G-Quadruplex Structures for Human Colorectal Cancer Therapy” (J Med Chem, 2024).

Activity calls are given as the source filed them. The calls are words filed in the database; no cut-off is given here. Where only a bound is given, the exact number is not on record here.

Series [1] deals with Quadruplex DNA. Briefly: Binding affinity to mito 29 G4 DNA (unknown origin) at 5 uM by fluorescence titration based analysis. The format is nucleic-acid assay. In a few lines: (§1)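 Oligonucleotides were pre-annealed at 95 °C for 10 min, then cooled slowly. Ligand (5 uM) was mixed with 20 uM DNA in buffer. Emission was collected over 550–800 nm, and enhancement was taken at 650 nm as F/F0.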

Series [2] relates to Quadruplex DNA. The series can be described thus: Binding affinity to mito 56 G4 DNA (unknown origin) at 5 uM by fluorescence titration based analysis. The format is nucleic-acid assay. In a few lines: as §1
For series [3], the system named is HCT-116. Briefly: Antiproliferative activity against human HCT-116 cells measured after 48 hrs by MTT assay. Particulars: for IC50: HCT-116, 48 h. The format is functional, cell-based. In a few lines:
(§2)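 Cells exposed to the ligands for 48 h. Viability was read by MTT, and the IC50 was derived from the response.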
A general note: Formazan colour is commonly taken as a measure of viable cells.

Series [4] relates to Quadruplex DNA. Briefly: Binding affinity to mito 132 G4 DNA (unknown origin) at 5 uM by fluorescence titration based analysis. The format is nucleic-acid assay. In a few lines:
as §1

Series [5] concerns Quadruplex DNA. The series can be described thus: Binding affinity to mito 78 G4 DNA (unknown origin) at 5 uM by fluorescence titration based analysis. Format: nucleic-acid assay. In a few lines:
(§3)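 Fluorescence titration in buffer. Ligand at 5 uM mixed with 20 uM pre-annealed DNA (95 °C for 10 min, slow cooling). Emission collected at 550-800 nm and monitored at 650 nm. Result reported as fold enhancement F/F0 over ligand alone.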

The subject of series [6] is BJ. Briefly: (§4) Antiproliferative activity against human BJ cells measured after 48 hrs by MTT assay. The format is toxicity, cell-based. Particulars: bj, 48 h. In a few lines:
as §2

Series [7] has as its system Quadruplex DNA. The series can be described thus: Binding affinity to mito 81 G4 DNA (unknown origin) at 5 uM by fluorescence titration based analysis. The format is nucleic-acid assay. In a few lines:
as §3

The nature of series [8]: Drug uptake in living human HCT-116 cells at 4 uM incubated for 1 hrs by Hoechst33342 staining based analysis. Format: ADME, cell-based. Conditions: hct-116, 1 h.
Series [9] relates to HFF-1. Briefly: (§5) Antiproliferative activity against human HFF-1 cells measured after 48 hrs by MTT assay. The format is toxicity, cell-based. Particulars: hff-1, 48 h, time 48 hrs. In a few lines:
as §2

Series [10] relates to Quadruplex DNA. Briefly: Binding affinity to mito 05-15 G4 DNA (unknown origin) at 5 uM by fluorescence titration based analysis. The format is nucleic-acid assay. In a few lines: as §1
A short description of series [11]: Drug uptake in living human HCT-116 cells assessed as increase in fluorescent signal in subnuclear region at 4 uM incubated for 1 hrs by Hoechst33342 staining based analysis. Particulars: hct-116, 1 h. The format is ADME, cell-based.
The subject of series [12] is Quadruplex DNA. The series can be described thus: Binding affinity to mito 05-18 G4 DNA (unknown origin) at 5 uM by fluorescence titration based analysis. The format is nucleic-acid assay. In a few lines:
as §1

Series [13] deals with DNA. Briefly: Binding affinity to HP19 DNA (non-G4 DNA) (unknown origin) assessed as dissociation constant measured upto 450 secs by surface plasmon resonance assay. The format is nucleic-acid assay. In a few lines:
(§6)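 Surface plasmon resonance in buffer at 25 °C. Four G4-mtDNAs (Mito 78, Mito 55, Mito 29, Mito 0.5-16) and the hairpin HP19 served as substrates. Kd was derived from the sensorgrams.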
In general terms: In SPR one partner is held on a chip, and binding of the other changes the refractive index at the surface.

Series [14] deals with PANC-1. Briefly: Antiproliferative activity against human PANC-1 cells measured after 48 hrs by MTT assay. The format is functional, cell-based. Conditions: PANC-1, 48 h. In a few lines:
as §2

The target in series [15] is Quadruplex DNA. Briefly: Binding affinity to mito 55 G4 DNA (unknown origin) assessed as dissociation constant measured upto 450 secs by surface plasmon resonance assay. The format is nucleic-acid assay. In a few lines:
as §6

Series [16] can be described thus: as §4. Format: toxicity, cell-based. Conditions: BJ cells. In a few lines:
as §2

Series [17] addresses Quadruplex DNA. Briefly: Binding affinity to mito 0.5-16 G4 DNA (unknown origin) assessed as dissociation constant measured upto 450 secs by surface plasmon resonance assay. Format: nucleic-acid assay. In a few lines: as §6
Series [18] can be described thus: as §5. Format: toxicity, cell-based. Particulars: HFF-1 cells. In a few lines: as §2
Series [19] relates to MDA-MB-231. The series can be described thus: Antiproliferative activity against human MDA-MB-231 cells measured after 48 hrs by MTT assay. Particulars: MDA-MB-231, 48 h. The format is functional, cell-based. In a few lines:
as §2

The subject of series [20] is HepG2. Briefly: Antiproliferative activity against human HepG2 cells measured after 48 hrs by MTT assay. The format is functional, cell-based. Particulars: HepG2, 48 h. In a few lines: as §2
For series [21], the system named is HeLa. The series can be described thus: Antiproliferative activity against human HeLa cells measured after 48 hrs by MTT assay. The format is functional, cell-based. In a few lines: as §2
Series [22] has as its target Quadruplex DNA. Briefly: Binding affinity to mito 78 G4 DNA (unknown origin) assessed as dissociation constant measured upto 450 secs by surface plasmon resonance assay. The format is nucleic-acid assay.
In series [23] the target is Quadruplex DNA. The series can be described thus: Binding affinity to mito 29 G4 DNA (unknown origin) assessed as dissociation constant measured upto 450 secs by surface plasmon resonance assay. The format is nucleic-acid assay. In a few lines: as §6
Series [24] concerns LoVo. The series can be described thus: Antiproliferative activity against human LoVo cells measured after 48 hrs by MTT assay. The format is functional, cell-based. In a few lines: as §2

Take `C[n+]1c(/C=C/c2ccc(N3CCCCC3)cc2)ccc2ccccc21.[I-]`: the result in [1], in [2], in series [4], in series [5], in series [7] and in [10] was Active. In addition, the result in series [12] was Active. Moreover, in [3], the result was inactive. Also, the Activity result in [6] and in [9] was “Toxic” throughout. Further, the Drug uptake entry is on record as “Not Active” in [8] and “Active” in [11].
As usually defined, the Kd is the free concentration of one partner at which half of the binding sites on the other are occupied at equilibrium, for simple one-to-one binding. What is called IC50 is the midpoint of a concentration-inhibition curve. A low value points to greater potency. As for `CSc1ccc(/C=C/c2ccc3ccccc3[n+]2CCCCCCCC[n+]2c(/C=C/c3ccc(SC)cc3)ccc3ccccc32)cc1`, the Kd was over 2 µM in series [13]; 0.46 µM in [15]; 0.15 µM in series [17]; 0.05 µM in [22]; 0.34 µM in [23]. For the same compound, the IC50 is 24.7 µM in series [3]; over 40 µM in series [14]; over 40 µM in series [19]; over 40 µM in series [20]; over 40 µM in series [21]; over 40 µM in series [24]. The IC50 at 48 h in series [16] is over 40 µM; in series [18], 34.7 µM.
In the case of `Cc1ccc(/C=C/c2ccc3ccccc3[n+]2CCCCCCCC[n+]2c(/C=C/c3ccc(C)cc3)ccc3ccccc32)cc1`, the Kd in series [13] was over 2 µM; in series [15], 0.91 µM; in [17], 1.17 µM; in [22], 0.07 µM; in [23], 0.72 µM. Also, the IC50 was 27.4 µM in [3]; over 40 µM in series [14]; over 40 µM in [19]; over 40 µM in [20]; over 40 µM in [21]; over 40 µM in series [24]. Further, the IC50 at 48 h in [16] and in [18] was over 40 µM throughout.
Regarding `C(=C\c1ccc2ccccc2[n+]1CCCCCCCC[n+]1c(/C=C/c2ccc(N3CCOCC3)cc2)ccc2ccccc21)/c1ccc(N2CCOCC2)cc1`, the Kd stood at 1.86 µM in series [13]; 0.47 µM in series [15]; 0.28 µM in series [17]; 0.12 µM in [22]; 0.24 µM in series [23]. Moreover, the half-maximal inhibitory concentration (IC50) in series [3] was 29.2 µM; in [14] it was over 40 µM; in [19], over 40 µM; in series [20], over 40 µM; in [21] it was over 40 µM; in [24], 35.4 µM. Moreover, the 50% inhibitory concentration (IC50) at 48 h in [16] and in [18] was over 40 µM each time.
For `C(=C\c1ccc2ccccc2[n+]1CCCCCCCC[n+]1c(/C=C/c2ccc(N3CCCC3)cc2)ccc2ccccc21)/c1ccc(N2CCCC2)cc1`, the Kd in [13] is over 2 µM; in series [15], 0.17 µM; in series [17] it was 0.41 µM; in series [22] it was 0.13 µM; in series [23], 0.15 µM. Moreover, the IC50 is 5.4 µM in series [3]; 20.5 µM in series [14]; over 40 µM in series [19]; over 40 µM in series [20]; 22.1 µM in series [21]; 15 µM in [24]. In addition, the figures for the IC50 at 48 h in [16] and in series [18] were 31.4 µM and 31.1 µM, respectively.
As to `C(=C\c1ccc2ccccc2[n+]1CCCCCCCC[n+]1c(/C=C/c2cc3ccccc3[nH]2)ccc2ccccc21)/c1cc2ccccc2[nH]1`, the Kd in series [13] is over 2 µM; in [15], 0.22 µM; in [17], over 2 µM; in [22] it was 1.84 µM; in series [23], 0.14 µM. The IC50 in series [3] is 8 µM; in series [14], over 40 µM; in [19], over 40 µM; in series [20], 37.3 µM; in series [21] it was 34.6 µM; in [24], over 40 µM. The IC50 at 48 h in series [16] and in series [18] was over 40 µM each time.
Consider `C(=C\c1ccc2ccccc2[n+]1CCCCCCCC[n+]1c(/C=C/c2ccccc2)ccc2ccccc21)/c1ccccc1`, for which the Kd in series [13] was over 2 µM; in series [15], 0.58 µM; in [17], 1.02 µM; in [22], 0.29 µM; in series [23], 0.5 µM. Besides, the IC50 in [3], in [14], in series [19], in series [20], in series [21] and in series [24] was over 40 µM in each case. The IC50 at 48 h in [16] was over 40 µM; in [18] it was 28.3 µM.
`CN(C)c1ccc(/C=C/c2ccc3ccccc3[n+]2CCCCCCCC[n+]2c(/C=C/c3ccc(N(C)C)cc3)ccc3ccccc32)cc1`: the Kd in series [13] is over 2 µM; in series [15] it was 0.13 µM; in series [17], 0.11 µM; in series [22], 0.03 µM; in series [23] it was 0.14 µM. Further, the IC50 in [3] was 17.2 µM; in series [14], over 40 µM; in series [19], over 40 µM; in series [20] it was over 40 µM; in [21], 29.5 µM; in series [24], 15.4 µM. Besides, the concentration for half-maximal inhibition (IC50) at 48 h in [16] was over 40 µM; in [18], 22.7 µM.
Take `CCCC[n+]1c(/C=C/c2ccc(N3CCCCC3)cc2)ccc2ccccc21.[I-]`: the outcome in series [1], in series [2], in [4], in [5], in [7] and in series [10] was Active. Also, in series [12], the outcome was Active. Moreover, in series [3], the result was inactive. For the same compound, the Activity entry in [6] and in series [9] was “Toxic” in each case. Besides, the Drug uptake result was “Not Active” in [8] and “Active” in series [11].
For the compound `CCn1c2ccccc2c2cc(/C=C/c3ccc4ccccc4[n+]3CCCCCCCC[n+]3c(/C=C/c4ccc5c(c4)c4ccccc4n5CC)ccc4ccccc43)ccc21`, the dissociation constant Kd was over 2 µM in [13]; 0.52 µM in series [15]; 0.96 µM in series [17]; 0.02 µM in [22]; 0.21 µM in series [23]. Also, the IC50 in [3] is 8.5 µM; in series [14], over 40 µM; in series [19], over 40 µM; in series [20], 25.3 µM; in series [21] it was 32.1 µM; in series [24] it was over 40 µM. Besides, the IC50 at 48 h in series [16] and in [18] was over 40 µM each time.
As to `C(=C\c1ccc2ccccc2[n+]1CCCCCCCC[n+]1c(/C=C/c2c[nH]c3ccccc23)ccc2ccccc21)/c1c[nH]c2ccccc12`, the dissociation constant Kd is over 2 µM in series [13]; 0.61 µM in series [15]; 0.25 µM in [17]; 0.08 µM in series [22]; 0.23 µM in series [23]. The IC50 is 19.8 µM in [3]; over 40 µM in series [14]; over 40 µM in series [19]; over 40 µM in [20]; 23.3 µM in [21]; over 40 µM in [24]. Also, the IC50 at 48 h in series [16] and in series [18] was over 40 µM throughout.
